For data set [1], the system named is poly (dG-dC).poly (dG-dC). Particulars: cited from earlier work.
Data set [2] deals with poly (dA-dT).poly (dA-dT). Conditions: cited from earlier work.
In data set [3] the test system is CT DNA. As to the kind of experiment: Thermal denaturation of CT DNA. The format is binding, calf. Conditions: 0.5 equivalents of drug, 1h at 25°C, 5 mM Tris/HCl buffer; for ΔTm /1h incubation/25mM NaClO4: pH=7.39, 25mM NaClO4; for ΔTm /1h incubation/50m M NaClO4: pH=7.39, 50 mM NaClO4.
Data set [4] deals with CT DNA. As to the kind of experiment: Fluorimetric. The class given is binding, calf. Particulars: 25°C, 5mM Tris/HCl, 50 mM NaClO4 buffer, pH=7.39; values calculated at 380 nm.
In data set [5] the test system is Jurkat human T lymphocyte leukemia cells. As to the kind of experiment: Cytotoxicity assay by flow cytometry. The format is cell-based.
The test system of the next data set is SUP-T1 lymphoma cells. Nature of the data set: Cytotoxicity assay by flow cytometry. The class given is cell-based, human. A general note: Flow cytometry measures light scatter and fluorescence of single cells or particles in a stream.
Another data set deals with Jurkat cells. Nature of the data set: Apoptosis assay by two-color flow cytometry. The format is cell-based, human. Particulars: 100 µM, 16 h. A digest of the protocol:
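Jurkat cells were plated at 100,000 cells/well in RPMI 1640 with antibiotics and 10% heat-inactivated newborn calf serum, then exposed to 100 µM test compound (in 0.9% NaCl or DMSO) for 16 h. Cells were pelleted cold, washed in cold medium then PBS, and stained with Annexin V-FITC plus PI in HEPES binding buffer (pH 7.4, 140 mM NaCl, 2.55 mM CaCl2). Compensation used unstained, single- and double-stained cells.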

For data set [6], the system named is CT DNA. Nature of the data set: Spectrophotometric. The format is binding, calf. Conditions: 25°C, 5mM Tris/HCl, 50 mM NaClO4 buffer, pH=7.39; average of values calculated at 330 and 343 nm.
In data set [7] the test system is dedifferentiated liposarcoma cell line LS141. Particulars: cited from earlier work.
The test system of data set [8] is HCT-116 colon cancer cell lines. Conditions: cited from earlier work.
Data set [9] concerns several cancer cell lines. Conditions: cited from earlier work.
The test system of another data set is pBR322 plasmid DNA. As to the kind of experiment: Electrophoresis Mobility Shift Assay. Conditions: pBR322, 20 h at 37°C, molar ratios 0.25 to 1.0 (cisplatin 0.5 eq.). The format is binding.
For data set [10], the system named is CT DNA. As to the kind of experiment: Circular dichroism spectroscopy of CT DNA. Particulars: incubated at 37°C with increasing drug/DNA ratios. The class given is binding, calf. A general note: Circular dichroism is the unequal absorption of left and right circularly polarised light.

On to `CCN(CC)CCCC(C)Nc1ccnc2cc(Cl)ccc12.O=P(O)(O)O.O=P(O)(O)O` (single isomer, unassigned; (-)) [(−)-CQDP], for which the “binding affinity ratio of (−) to (+) enantiomer” value in data set [1] is given as 1.29; in data set [2], 1.28.
Take “[Ru(η^6-p-cymene)(η^6-CQDP)][BF4]2 [Complex 5]”: in the data set on CT DNA [3], the “ΔTm /1h incubation/25mM NaClO4” value was “+5.1 °C” and the “ΔTm /1h incubation/50m M NaClO4” value was “+2.8 °C”. In the data set on CT DNA [4], the “Kb1, Emission Titration” value was 1.2e+06 M⁻¹ and the “Kb2, Emission Titration” value was 354000 M⁻¹. In [5] (20 h of incubation, PI and flow cytometry, average of triplicates), this molecule came in with a CC50 of 77 µM. Half-maximal cytotoxicity in the data set on SUP-T1 lymphoma cells (SUP-T1, 20 h of incubation, PI and flow cytometry, average of triplicates) (CC50) was put at 70 µM. Also, in the data set with Jurkat cells, the “mechanism of cell death (apoptosis/necrosis)” value is “mainly induce apoptosis”. Besides, in the data set with CT DNA [6], the “Kb1, Absorption Titration” value is listed as 2.10 ± 0.68 x 10^7 M^−1 and the “Kb2, Absorption Titration” value was 3.15 ± 0.12 x 10^5 M^−1. In addition, the “antitumor activity (in words)” value in [7] is listed as “active”. In addition, the “antitumor activity (in words)” value in data set [8] is “active”.
Ru(KTZ)2Cl2: the IC50 in [9] was approximately 25 µM.
Take `CCN(CC)CCCC(C)Nc1ccnc2cc(Cl)ccc12` (stereo not shown) [CQDP, chloroquine diphosphate]: in the data set with CT DNA [3], the “ΔTm /1h incubation/25mM NaClO4” value is “+4.9 °C” and the “ΔTm /1h incubation/50m M NaClO4” value was “+3.0 °C”. In addition, the “effect on electrophoretic mobility of CCC and OC forms” value in the data set on pBR322 plasmid DNA is “does not cause any significant effect”. The “changes in CD spectrum of CT DNA” value with CT DNA [10] is “two new sizable CD bands at 330 and 340 nm”. In the data set on CT DNA [4], the “Kb1, Emission Titration” value is 2.63e+07 M⁻¹ and the “Kb2, Emission Titration” value is 438000 M⁻¹. For the same molecule, the CC50 in data set [5] (Homo sapiens, 20 h) stood at 95 µM. The CC50 in the data set on SUP-T1 lymphoma cells (Homo sapiens, SUP-T1, 20 h) amounted to 130 µM. Also, in the data set with CT DNA [6], the “Kb1, Absorption Titration” value is listed as 1.07 ± 0.05 x 10^7 M^−1 and the “Kb2, Absorption Titration” value is 1.23 ± 0.68 x 10^5 M^−1.
`N.N.[Cl][Pt][Cl]` [cisplatin]: the “effect on electrophoretic mobility of CCC and OC forms” value with pBR322 plasmid DNA is “decrease in mobility of the CCC form and an increase in mobility of the OC form”.

The term CC50 denotes the concentration giving 50% cytotoxicity. One may read the IC50 as the concentration that inhibits the measured activity by half.
